In ChEMBL document CHEMBL2384935, “Role of Amphiphilicity in the Design of Synthetic Mimics of Antimicrobial Peptides with Gram-negative Activity” (ACS Med Chem Lett, 2013):
≈ marks a conversion by molar mass, not a printed value.

Tests used:
[1] = Hemolytic activity in human RBC assessed as hemoglobin release after 1 hr; assay type: ADME, cell-based, Erythrocyte; settings: human red blood cells
How it was run: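 Human red blood cells were exposed to the compounds. The value is the HC50, the concentration that produces 50% hemolysis of the RBCs.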

[2] = tested on: Escherichia coli; experiment: Antibacterial activity against Escherichia coli ATCC 25922 assessed as growth inhibition after 18 hrs by CLSI microbroth dilution assay; assay type: functional; settings: ATCC 25922, 18 h
[3] = tested on: Staphylococcus aureus; experiment: Antibacterial activity against Staphylococcus aureus ATCC 27660 assessed as growth inhibition after 18 hrs by CLSI microbroth dilution assay; assay type: functional; settings: ATCC 27660, 18 h

Compound | MIC [2] [µg/mL] | MIC [3] [µg/mL] | HC50 at 1 h [1] [µg/mL]
NCCCOc1cc(OCCCN)cc(-c2cc(NC(=O)c3ccc4ccccc4c3)cc(-c3cc(OCCCN)cc(OCCCN)c3)c2)c1 | > 50 | 6.25 (≈ 9.03 µM) | 422
NCCCOc1cc(OCCCN)cc(-c2cc(NC(=O)c3ccc(-c4ccccc4)cc3)cc(-c3cc(OCCCN)cc(OCCCN)c3)c2)c1 | 25 (≈ 34.8 µM) | 1.56 (≈ 2.17 µM) | 113
Cc1ccc(-c2cc(-c3cc(OCCCN)cc(OCCCN)c3)cc(-c3cc(OCCCN)cc(OCCCN)c3)c2)cc1 | 3.13 (≈ 5.11 µM) | 0.78 (≈ 1.27 µM) | 279
NCCCOc1cc(OCCCN)cc(-c2cc(NC(=O)c3ccccc3)cc(-c3cc(OCCCN)cc(OCCCN)c3)c2)c1 | > 50 | 50 (≈ 77.9 µM) | > 1000
Ac-GIGKFLKKAKKFGKAFVKILKK-NH2 | 16 | 8 | 120

Continued, in another order:

MIC [2] [µg/mL] | MIC [3] [µg/mL] | Compound | HC50 at 1 h [1] [µg/mL]
> 50 | 12.5 (≈ 18 µM) | NCCCOc1cc(OCCCN)cc(-c2cc(NC(=O)Cc3c[nH]c4ccccc34)cc(-c3cc(OCCCN)cc(OCCCN)c3)c2)c1 | 519
3.13 (≈ 5.23 µM) | 12.5 (≈ 20.9 µM) | NCCCOc1cc(OCCCN)cc(-c2cc(-c3ccccc3)cc(-c3cc(OCCCN)cc(OCCCN)c3)c2)c1 | 537
6.25 (≈ 9.8 µM) | 1.56 (≈ 2.45 µM) | NCCCOc1cc(OCCCN)cc(-c2cc(-c3cc(OCCCN)cc(OCCCN)c3)cc(-c3cc4ccccc4[nH]3)c2)c1 | 634
3.13 (≈ 4.78 µM) | 1.56 (≈ 2.38 µM) | CC(C)(C)c1ccc(-c2cc(-c3cc(OCCCN)cc(OCCCN)c3)cc(-c3cc(OCCCN)cc(OCCCN)c3)c2)cc1 | 41
6.25 (≈ 8.51 µM) | 1.56 (≈ 2.12 µM) | NCCCOc1cc(OCCCN)cc(-c2cc(-c3cc(OCCCN)cc(OCCCN)c3)cc(-c3cc(C(F)(F)F)cc(C(F)(F)F)c3)c2)c1 | 34
